# Paper PMC4948672 (Cancer research, 2015)
# Values joined by “and” are separate entries in the source; they are usually repeats but may differ in a detail not shown here. Identical values can stand only once.
# Key:
# [1] = system: peripheral CD34+ cells from healthy donors; test: clonogenic growth of primary cells in methylcellulose; type: cell-based, human; details: three healthy donors
# Method in brief: (§1)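 Primary human cells were grown in methylcellulose with test compound: CD34+ cells from healthy donors (n=3) or AML patient blasts (n=5). Colonies and cell numbers are expressed as mean percentage of vehicle-treated ±SD; ANOVA with Dunnett. Morphology was assessed by Giemsa-Wright stain after DMSO or 5 µM treatment.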
# KASUMI-1 cells [2] = test: cell cycle analysis by flow cytometry; type: cell-based, human; details: day 2 and 3, more pronounced at day 6
# BRD4(2) [3] = biological target: T1, BRD4(2) (Homo sapiens, UniProt O60885); test: isothermal titration calorimetry; type: binding
# BRD4(2) [4] = biological target: T1, BRD4(2); test: temperature shift assay; type: binding; details: second bromodomain of BRD4
# pharmacokinetic study = type: in vivo; details: mice
# full-length CBP [5] = biological target: T2, full-length CBP (Homo sapiens, UniProt Q92793); type: cell-based; details: NanoBRET dose response
# full-length CBP [6] = biological target: T2, full-length CBP; type: cell-based; details: GFP-tagged full-length CBP
# CBP bromodomain [7] = biological target: T3, CBP bromodomain (Homo sapiens, UniProt Q92793); type: binding; details: read-out: dissociation constant (KD); ITC, in solution
# CBP = CBP (Homo sapiens, UniProt Q92793); details: BLI
# SEM cells = test: clonogenic growth in methylcellulose; type: cell-based, human; details: dose dependent
# Method in brief: (§2)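 Human leukemic cell lines were plated in methylcellulose with different doses of test compound, and colony growth was scored. Counts are mean percentage of vehicle-treated ±SD, n=3; ANOVA with Dunnett multiple comparison.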
# [8] = system: MLL-CBP immortalized murine bone marrow cells; test: clonogenic growth and replating in methylcellulose; type: cell-based, mouse; details: more apparent upon re-plating
# Method in brief: (§3)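 Methylcellulose colony formation with serial re-plating, using either MLL-CBP immortalized murine bone marrow progenitors or MLL-AF9 leukemic blasts treated with test compound. Colonies are expressed as mean percentage of vehicle-treated ±SD, n=2; ANOVA with Dunnett multiple comparison.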
# [9] = system: 41 other members of the human bromodomain family; test: temperature shift assay, selectivity panel; type: binding; details: 41 other bromodomains
# p300 = p300 (Homo sapiens, UniProt Q09472); test: ChIP-PCR of p300 occupancy at TNFSF13B and ID2; type: cell-based; details: KASUMI-1, 3 µM
# MOLM13 = test: clonogenic growth in methylcellulose; type: cell-based, human; details: dose dependent
# Method in brief: as §2
# [10] = system: 12 human cell lines that form visible colonies in methylcellulose; test: clonogenic growth in methylcellulose, human leukemic cell line panel; type: cell-based; details: all 12 colony-forming human leukemic lines
# α1A = α1A (Homo sapiens, UniProt P35348); details: both stereoisomers; low µM region
# CBP bromodomain [11] = biological target: T3, CBP bromodomain; test: temperature shift assay; type: binding
# [12] = system: primary murine MLL-AF9+ leukemic blasts; test: WST1 cytotoxicity assay; type: cell-based, mouse
# Method in brief: (§4)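 WST1 cytotoxicity assay. Cells were murine bone marrow cells immortalized by retroviral MLL-CBP expression, or MLL-AF9 leukemic blasts isolated from mice transplanted with bone marrow retrovirally expressing that oncogene. Signal was expressed as mean percentage of vehicle-treated cells ±SD, n=4; ANOVA with Dunnett multiple comparison.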
# isolated CBP bromodomain = isolated CBP bromodomain (Homo sapiens, UniProt Q92793); test: NanoBRET, NanoLuc CBP bromodomain / Halo-tagged Histone H3.3; type: cell-based; details: read-out: cellular IC50, construct containing the bromodomain only
# full-length GFP-BRD4 = full-length GFP-BRD4 (Homo sapiens, UniProt O60885); test: NanoBRET, full-length BRD4; type: cell-based
# p300 bromodomain = p300 bromodomain (Homo sapiens, UniProt Q09472); test: isothermal titration calorimetry; type: binding; details: read-out: dissociation constant (KD); ITC, in solution
# MLL-AF9+ AML cells [13] = test: cell surface marker expression after liquid culture exposure; type: cell-based, mouse; details: 5 µM, 3 days
# KASUMI-1 = test: clonogenic growth in methylcellulose; type: cell-based, human; details: dose dependent
# Method in brief: as §2
# [14] = system: MLL-CBP immortalized murine bone marrow cells; test: WST1 cytotoxicity assay; type: cell-based, mouse; details: significant cytotoxicity only at high concentrations and prolonged exposure
# Method in brief: as §4
# [15] = system: 12 stimulated primary human co-cultured cell types; test: BioMAP panel of stimulated primary co-cultured cell types; type: cell-based
# Method in brief: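 BioMAP profiling in four human haematopoietic co-culture systems, each treated with test compound: Sag and LPS (peripheral blood mononuclear cells with venular endothelial cells), BT (B cells with peripheral blood mononuclear cells), and IMphg (venular endothelial cells with M1 macrophages). Marker protein read-outs were monitored.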
# MOLM13 cells = test: WST1 proliferation/survival assay, combination; type: cell-based, human; details: combination with doxorubicin
# MLL-AF9+ AML cells [16] = test: transplantation of pre-treated MLL-AF9+ AML cells into secondary recipients; type: in vivo, mice; details: cells pre-treated 5 µM 3 days; 5-50 x 10^3 cells transplanted
# Method in brief: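 Leukemic blasts were taken from mice that developed AML after transplantation of bone marrow retrovirally expressing MLL-AF9. Blasts were treated ex vivo with 5 µM test compound or DMSO for 3 days. Limiting doses (50 000, 10 000, 5 000, 500 cells) went into irradiated syngeneic secondary recipients, n=4/5 per group. Disease-free survival was compared by log-rank (Mantel-Cox) test.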
# [17] = system: primary murine MLL-AF9+ leukemic blasts; test: clonogenic re-plating assay in methylcellulose; type: cell-based, mouse
# Method in brief: as §3
# [18] = system: MLL-AF9 expressing blasts; test: extreme limiting dilution analysis; type: cell-based, mouse; details: 5µM for 3 days; vehicle 1/2.3
# Method in brief: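 MLL-AF9 leukemic blasts from diseased mice were exposed ex vivo to 5 µM test compound or DMSO for 3 days, then plated at limiting dilution (highest dose 10 cells). A limiting dilution model fitted on a log-fraction plot gave stem cell frequency with 95% confidence intervals. Groups were compared by an overall chi-square test.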
# KASUMI-1 cells [19] = test: apoptosis, 7-AAD/AnnexinV staining; type: cell-based, human; details: prolonged exposure, day 5, liquid culture
# 5HT1 = details: both stereoisomers; low µM region
# [20] = system: primary blast cells from AML patients; test: clonogenic growth of primary cells in methylcellulose; type: cell-based, human; details: five AML patients
# Method in brief: as §1
# BRD4(1) = BRD4(1) (Homo sapiens, UniProt O60885); test: isothermal titration calorimetry; type: binding
# CBP bromodomain [21] = biological target: T3, CBP bromodomain; details: read-out: IC50 displacing H3K56ac from the CBP binding site; AlphaScreen, H3K56ac peptide
# [22] = system: bromodomains of the BET family members; test: BLI selectivity screen, panel of 42 bromodomains; type: binding; details: only BET family identified among 42 bromodomains
# [23] = system: KASUMI-1, MOLM13 and SEM cells; test: WST1 proliferation/survival assay, single agents and combinations; type: cell-based, human; details: for activity alone in WST1 assay: single agent, different for each cell line
# H3K56ac peptide = test: ITC
# CBP/p300 HAT activity = details: cited from earlier work
# T3 sequence (Q92793 1085-1192 limits assumed): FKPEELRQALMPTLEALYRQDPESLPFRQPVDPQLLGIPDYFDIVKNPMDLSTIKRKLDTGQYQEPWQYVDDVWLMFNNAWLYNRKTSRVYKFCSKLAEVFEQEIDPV
# T2 sequence (Q92793 whole entry): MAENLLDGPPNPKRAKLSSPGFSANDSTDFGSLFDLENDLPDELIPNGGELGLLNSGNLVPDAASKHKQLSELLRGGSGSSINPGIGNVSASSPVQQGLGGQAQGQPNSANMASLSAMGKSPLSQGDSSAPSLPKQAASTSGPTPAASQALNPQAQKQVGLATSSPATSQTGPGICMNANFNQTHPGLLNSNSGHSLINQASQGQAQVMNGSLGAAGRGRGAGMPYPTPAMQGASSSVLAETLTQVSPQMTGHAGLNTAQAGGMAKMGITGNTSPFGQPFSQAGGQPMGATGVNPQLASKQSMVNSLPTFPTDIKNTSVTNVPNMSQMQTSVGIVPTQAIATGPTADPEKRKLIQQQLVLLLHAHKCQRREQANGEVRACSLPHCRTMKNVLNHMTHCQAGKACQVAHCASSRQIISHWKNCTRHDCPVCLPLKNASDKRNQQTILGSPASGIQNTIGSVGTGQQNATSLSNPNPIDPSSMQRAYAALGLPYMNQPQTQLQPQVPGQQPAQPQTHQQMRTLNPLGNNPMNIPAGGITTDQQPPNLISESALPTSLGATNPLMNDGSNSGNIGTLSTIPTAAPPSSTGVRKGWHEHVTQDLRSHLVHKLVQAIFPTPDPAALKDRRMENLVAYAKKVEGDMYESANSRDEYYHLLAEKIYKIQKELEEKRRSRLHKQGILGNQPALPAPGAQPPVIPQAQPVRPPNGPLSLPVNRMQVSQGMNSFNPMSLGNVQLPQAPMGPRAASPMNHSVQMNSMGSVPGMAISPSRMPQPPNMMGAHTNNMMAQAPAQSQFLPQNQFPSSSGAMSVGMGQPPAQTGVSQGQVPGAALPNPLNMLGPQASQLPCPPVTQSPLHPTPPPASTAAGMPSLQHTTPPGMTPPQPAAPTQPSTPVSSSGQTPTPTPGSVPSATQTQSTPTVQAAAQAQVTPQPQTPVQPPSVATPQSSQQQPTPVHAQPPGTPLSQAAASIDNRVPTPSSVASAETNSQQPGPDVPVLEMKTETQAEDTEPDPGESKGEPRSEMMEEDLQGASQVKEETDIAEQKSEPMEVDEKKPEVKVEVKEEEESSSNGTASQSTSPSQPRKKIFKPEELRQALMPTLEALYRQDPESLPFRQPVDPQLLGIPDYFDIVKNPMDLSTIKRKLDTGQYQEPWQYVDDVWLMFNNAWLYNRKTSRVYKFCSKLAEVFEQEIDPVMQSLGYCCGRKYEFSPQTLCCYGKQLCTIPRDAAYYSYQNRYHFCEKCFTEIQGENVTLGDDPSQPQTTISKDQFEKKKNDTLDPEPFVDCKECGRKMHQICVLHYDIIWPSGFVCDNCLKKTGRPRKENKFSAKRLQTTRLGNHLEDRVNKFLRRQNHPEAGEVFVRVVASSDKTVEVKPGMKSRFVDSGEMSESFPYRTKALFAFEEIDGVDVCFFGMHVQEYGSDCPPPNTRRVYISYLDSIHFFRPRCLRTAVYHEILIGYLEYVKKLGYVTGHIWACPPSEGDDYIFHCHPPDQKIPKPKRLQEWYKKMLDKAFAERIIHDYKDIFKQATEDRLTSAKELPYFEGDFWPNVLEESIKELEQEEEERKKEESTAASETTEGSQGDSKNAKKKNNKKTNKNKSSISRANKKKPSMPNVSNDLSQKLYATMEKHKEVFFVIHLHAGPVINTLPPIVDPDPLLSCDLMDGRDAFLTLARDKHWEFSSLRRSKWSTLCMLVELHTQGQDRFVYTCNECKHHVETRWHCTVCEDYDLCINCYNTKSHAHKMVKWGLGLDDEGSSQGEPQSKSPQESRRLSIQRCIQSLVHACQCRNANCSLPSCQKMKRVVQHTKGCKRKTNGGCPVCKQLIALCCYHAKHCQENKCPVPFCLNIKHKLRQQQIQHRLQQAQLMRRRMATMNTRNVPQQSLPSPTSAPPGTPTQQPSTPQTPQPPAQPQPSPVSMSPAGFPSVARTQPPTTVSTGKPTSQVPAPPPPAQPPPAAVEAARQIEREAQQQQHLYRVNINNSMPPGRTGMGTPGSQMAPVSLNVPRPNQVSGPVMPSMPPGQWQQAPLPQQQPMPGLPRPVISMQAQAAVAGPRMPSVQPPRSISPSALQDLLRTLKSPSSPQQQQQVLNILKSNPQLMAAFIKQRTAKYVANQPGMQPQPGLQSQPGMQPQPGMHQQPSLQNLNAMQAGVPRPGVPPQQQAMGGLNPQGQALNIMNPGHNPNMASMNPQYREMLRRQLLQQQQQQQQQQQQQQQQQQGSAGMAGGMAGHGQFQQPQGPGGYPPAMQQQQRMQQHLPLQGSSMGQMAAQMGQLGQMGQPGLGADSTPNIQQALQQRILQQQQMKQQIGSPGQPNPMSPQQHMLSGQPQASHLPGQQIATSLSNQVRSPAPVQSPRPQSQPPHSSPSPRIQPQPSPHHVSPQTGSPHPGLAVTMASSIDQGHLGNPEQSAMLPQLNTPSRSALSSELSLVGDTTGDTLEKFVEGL
# p300, sequence (Q09472 whole entry): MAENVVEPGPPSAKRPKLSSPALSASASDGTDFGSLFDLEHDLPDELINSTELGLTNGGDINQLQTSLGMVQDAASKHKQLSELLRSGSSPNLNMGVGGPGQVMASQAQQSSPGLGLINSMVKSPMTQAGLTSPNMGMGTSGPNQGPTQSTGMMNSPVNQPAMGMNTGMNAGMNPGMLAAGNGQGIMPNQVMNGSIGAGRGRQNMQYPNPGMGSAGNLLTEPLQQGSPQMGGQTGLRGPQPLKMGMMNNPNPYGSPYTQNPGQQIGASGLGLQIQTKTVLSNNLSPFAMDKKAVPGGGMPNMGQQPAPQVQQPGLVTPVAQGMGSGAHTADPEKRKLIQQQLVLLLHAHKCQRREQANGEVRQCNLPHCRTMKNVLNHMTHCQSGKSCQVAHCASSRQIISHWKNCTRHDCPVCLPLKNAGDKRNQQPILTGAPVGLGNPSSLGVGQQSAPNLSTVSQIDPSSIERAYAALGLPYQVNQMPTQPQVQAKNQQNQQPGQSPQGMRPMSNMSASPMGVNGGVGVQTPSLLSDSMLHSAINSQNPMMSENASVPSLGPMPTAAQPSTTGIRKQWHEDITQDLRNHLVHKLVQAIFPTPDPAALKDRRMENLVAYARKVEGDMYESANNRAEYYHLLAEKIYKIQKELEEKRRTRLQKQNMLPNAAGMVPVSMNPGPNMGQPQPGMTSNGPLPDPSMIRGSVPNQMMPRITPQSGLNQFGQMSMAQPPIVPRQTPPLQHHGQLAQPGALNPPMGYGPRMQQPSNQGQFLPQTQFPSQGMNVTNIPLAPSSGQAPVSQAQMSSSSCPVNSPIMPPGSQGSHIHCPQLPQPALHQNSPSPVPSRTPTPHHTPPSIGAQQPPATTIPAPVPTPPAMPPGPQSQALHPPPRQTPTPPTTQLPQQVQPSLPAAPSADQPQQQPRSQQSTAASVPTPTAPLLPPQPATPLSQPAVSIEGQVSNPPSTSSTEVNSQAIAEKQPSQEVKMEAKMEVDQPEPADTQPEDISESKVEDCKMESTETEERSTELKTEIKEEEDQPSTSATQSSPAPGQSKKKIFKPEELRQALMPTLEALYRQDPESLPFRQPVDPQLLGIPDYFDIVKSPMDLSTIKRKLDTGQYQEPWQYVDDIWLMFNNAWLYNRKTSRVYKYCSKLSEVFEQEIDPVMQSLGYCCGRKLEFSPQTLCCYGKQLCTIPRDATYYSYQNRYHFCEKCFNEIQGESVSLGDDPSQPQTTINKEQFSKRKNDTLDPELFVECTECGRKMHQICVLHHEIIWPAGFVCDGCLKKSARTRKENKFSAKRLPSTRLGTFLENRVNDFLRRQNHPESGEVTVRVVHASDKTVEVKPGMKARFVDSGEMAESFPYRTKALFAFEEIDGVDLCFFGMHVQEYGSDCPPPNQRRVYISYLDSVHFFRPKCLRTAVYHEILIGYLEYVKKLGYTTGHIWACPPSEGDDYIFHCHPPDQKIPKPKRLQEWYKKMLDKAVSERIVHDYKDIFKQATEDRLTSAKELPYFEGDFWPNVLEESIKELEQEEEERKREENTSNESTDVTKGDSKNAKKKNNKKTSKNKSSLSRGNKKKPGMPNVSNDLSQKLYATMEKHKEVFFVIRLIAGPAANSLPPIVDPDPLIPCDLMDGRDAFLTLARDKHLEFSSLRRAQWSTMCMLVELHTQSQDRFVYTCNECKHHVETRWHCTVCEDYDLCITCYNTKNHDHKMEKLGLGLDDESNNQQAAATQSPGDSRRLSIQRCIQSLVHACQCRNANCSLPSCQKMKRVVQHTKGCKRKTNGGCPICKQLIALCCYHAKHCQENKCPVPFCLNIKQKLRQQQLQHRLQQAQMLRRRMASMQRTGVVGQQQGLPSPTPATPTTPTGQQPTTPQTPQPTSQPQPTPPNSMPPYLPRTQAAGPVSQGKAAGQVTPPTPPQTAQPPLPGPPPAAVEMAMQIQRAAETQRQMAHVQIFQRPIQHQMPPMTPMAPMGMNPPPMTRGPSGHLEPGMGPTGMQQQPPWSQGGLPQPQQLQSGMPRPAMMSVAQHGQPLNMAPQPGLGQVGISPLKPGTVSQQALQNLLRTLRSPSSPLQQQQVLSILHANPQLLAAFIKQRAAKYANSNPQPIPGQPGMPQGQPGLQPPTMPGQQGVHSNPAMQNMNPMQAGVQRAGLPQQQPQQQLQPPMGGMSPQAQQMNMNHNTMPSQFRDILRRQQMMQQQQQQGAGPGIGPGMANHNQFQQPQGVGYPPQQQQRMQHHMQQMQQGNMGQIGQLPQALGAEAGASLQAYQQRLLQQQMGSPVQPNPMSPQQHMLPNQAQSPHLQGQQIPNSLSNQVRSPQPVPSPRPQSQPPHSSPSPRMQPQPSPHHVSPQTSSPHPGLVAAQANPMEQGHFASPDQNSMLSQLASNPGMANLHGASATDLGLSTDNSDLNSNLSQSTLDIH
# p300 bromodomain, sequence (Q09472 1049-1156 limits assumed): as the sequence (Q92793 1085-1192 limits assumed) above, with N47S, V73I, F93Y, A98S counted along it
# isolated CBP bromodomain, sequence (Q92793 1085-1192 limits assumed): as the sequence (Q92793 1085-1192 limits assumed) above
# CBP, sequence (Q92793 1085-1192 limits assumed): as above
compound,measurement,setting,value
CCC(=O)N1CCOc2c(cc(-c3ccc(OC)c(OC)c3)cc2OC[C@H]2CCCN(C)C2)C1 [I-CBP112],colony number in MC,[1],did not affect
same,cell cycle effect,KASUMI-1 cells [2],prominent G1 arrest
same,fold selectivity,"BRD4(2) [3]; CBP over BRD4(2), from ITC KDs",132 fold
same,Kd,BRD4(2) [3]; ITC,20000 nM
same,ΔTm,BRD4(2) [4],0.6 °C
same,AUC,pharmacokinetic study; IP 3 mg/kg,384 ng/h/mL
same,half-life,pharmacokinetic study; IP 3 mg/kg,36 ± 6 min
same,mean Cmax,pharmacokinetic study; IP 3 mg/kg,590 ng/mL
same,bioavailability F%,"pharmacokinetic study; IP vs IV, (AUCt/Dip)/(AUC∞/Div)",114 ± 63%
same,blood clearance,pharmacokinetic study; IV 1.2 mg/kg,high
same,volume distribution,pharmacokinetic study; IV 1.2 mg/kg,moderate
same,Cmax,"pharmacokinetic study; read-out: mean Cmax, IP 3 mg/kg, n=3",1260 ± 740 nM
same,effect on recruitment of full-length CBP to chromatin,full-length CBP [5],no significant effect
same,FRAP recovery times,full-length CBP [6],did not lead to decreased recovery times
same,Kd,CBP bromodomain [7],151 ± 6 nM
same,Kd,CBP,142 nM
same,clonogenic growth,SEM cells,significantly impaired
same,clonogenic growth,[8],significantly reduced
same,ΔTm values,[9],low
same,displacement of p300 from chromatin,p300; 8h,did not see significant displacement
same,p300 occupancy,"p300; 4 days, vs DMSO",increased p300 occupancy
same,clonogenic growth,MOLM13,significantly impaired
same,clonogenic growth,[10],significantly reduced
same,interaction in selectivity panel,α1A,weak interaction
same,ΔTm (stabilization of melting temperature),CBP bromodomain [11],7.8 ºC
same,cytotoxicity,[12],without significant cytotoxicity
same,IC50,isolated CBP bromodomain,600 ± 50 nM
same,displacement of full-length BRD4,full-length GFP-BRD4,No displacement
same,Kd,p300 bromodomain,167 ± 8 nM
same,c-Kit/CD117 expression,MLL-AF9+ AML cells [13],slightly decreased
same,granulocyte marker Gr-1 expression,MLL-AF9+ AML cells [13],slightly decreased
same,clonogenic growth,KASUMI-1,significantly impaired
same,cell survival,[14],did not affect cell survival
same,expression level of CCL2,[15],no effect
same,expression level of Selectin (CD62),[15],no effect
same,expression of IL10,[15],down-regulated
same,expression of VCAM1/CD106,[15],down-regulated
same,secreted IgG,[15],up-regulated
same,synergism,MOLM13 cells,less pronounced
same,time of disease development in recipient mice,MLL-AF9+ AML cells [16],significantly later
same,self-renewal in clonogenic re-plating,[17],significantly impaired
same,estimated stem cell frequency,[18],significant decrease and 1/13
same,apoptosis,KASUMI-1 cells [19],signs of apoptosis
same,interaction in selectivity panel,5HT1,weak interaction
same,number of colonies and cells in MC,[20],dose dependent reduction
same,fold selectivity,"BRD4(1); CBP over BRD4(1), from ITC KDs",37 fold
same,Kd,BRD4(1); ITC,5600 nM
same,IC50,CBP bromodomain [21],170 nM
same,off-target activity in BLI screen,[22],weak off-target activity
same,synergy (Chou-Talalay),[23]; combination with JQ1,strong synergy
same,synergy (Chou-Talalay),"[23]; combination with doxorubicin, except MOLM13",strong synergy
CBP bromodomain (domain or fragment),Kd,H3K56ac peptide,13800 nM
"Cc1sc2c(c1C)C(c1ccc(Cl)cc1)=N[C@@H](CC(=O)OC(C)(C)C)c1nnc(C)n1-2 [JQ1, reference compound]",expression of IL10,[15],down-regulated
same,expression of VCAM1/CD106,[15],down-regulated
same,secreted IgG,[15],strongly down-regulated
same,activity alone in WST1 assay,[23],low nM activity
CC1=NN(c2ccc(C(=O)O)cc2)C(=O)/C1=C\c1ccc(-c2cc(C)c(C)cc2[N+](=O)[O-])o1 [C646],HAT inhibitory activity,CBP/p300 HAT activity,low µM activity
"COc1cccc2c1C(=O)c1c(O)c3c(c(O)c1C2=O)C[C@@](O)(C(=O)CO)C[C@@H]3O[C@H]1C[C@H](N)[C@H](O)[C@H](C)O1 [doxorubicin, reference compound]",activity alone in WST1 assay,[23],low nM activity
